Test results reported in ChEMBL document CHEMBL1129520 (J Med Chem, 1996).
pKi: −log10 of the molar value.

Assays:
[1] = target: T1, Histamine H3 receptor (Rattus norvegicus, UniProt Q9QYN8); assay: Binding affinity towards Histamine H3 receptor on synaptosomes from rat cerebral cortex; assay type: subcellular, Brain
Summary of the method: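 Rat cerebral cortex homogenized in ice-cold 50 mM Na2HPO4/KH2PO4, pH 7.5, then washed membranes after two differential centrifugations. Incubated 60 min at 25 °C with [3H]-(R)-α-methylhistamine and drugs at various concentrations. Stopped by ice-cold dilution, vacuum-filtered through glass-fibre filters, scintillation counted. Nonspecific binding defined with 3 µM thioperamide.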

[2] = target: T1, Histamine H3 receptor; assay: (§1) In vitro antagonistic activity tested against Histamine H3 receptor on synaptosomes from rat cerebral cortex; assay type: functional, subcellular, Brain
Summary of the method: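 Rat cerebral cortex synaptosomes preincubated 30 min at 37 °C with L-[3H]histidine (0.4 µM) in modified Krebs-Ringer, washed, resuspended in 2 mM K+ medium. […] Ki via Cheng-Prusoff; mean ± SEM, at least three determinations.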

[3] = target: Histamine H3 receptor (Mus musculus) (UniProt P58406); assay: In vivo antagonistic activity was tested against histamine H3 receptor after oral administration to mouse; assay type: functional, organism-based
Sequence of Histamine H3 receptor (Mus musculus) (P58406 whole entry): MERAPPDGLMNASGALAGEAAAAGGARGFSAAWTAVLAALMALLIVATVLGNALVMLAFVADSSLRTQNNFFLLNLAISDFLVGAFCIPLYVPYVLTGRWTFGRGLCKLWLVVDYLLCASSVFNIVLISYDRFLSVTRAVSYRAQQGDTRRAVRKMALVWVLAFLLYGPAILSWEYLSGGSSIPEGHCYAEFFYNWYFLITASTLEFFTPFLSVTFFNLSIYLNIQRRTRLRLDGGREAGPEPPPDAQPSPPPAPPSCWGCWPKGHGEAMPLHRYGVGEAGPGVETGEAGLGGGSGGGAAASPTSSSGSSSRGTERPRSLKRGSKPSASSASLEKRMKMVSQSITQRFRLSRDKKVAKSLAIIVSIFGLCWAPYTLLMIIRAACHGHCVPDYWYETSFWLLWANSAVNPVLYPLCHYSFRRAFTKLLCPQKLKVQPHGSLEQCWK
Summary of the method: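 Swiss mice dosed perorally. Read-out was the increase in brain Nτ-methylhistamine levels.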

[4] = target: Histamine H1 receptor (Cavia porcellus) (UniProt P31389); assay: […] activity tested against histamine H1 receptor on guinea pig ileum; assay type: functional, tissue-based
Sequence of Histamine H1 receptor (Cavia porcellus) (P31389 whole entry): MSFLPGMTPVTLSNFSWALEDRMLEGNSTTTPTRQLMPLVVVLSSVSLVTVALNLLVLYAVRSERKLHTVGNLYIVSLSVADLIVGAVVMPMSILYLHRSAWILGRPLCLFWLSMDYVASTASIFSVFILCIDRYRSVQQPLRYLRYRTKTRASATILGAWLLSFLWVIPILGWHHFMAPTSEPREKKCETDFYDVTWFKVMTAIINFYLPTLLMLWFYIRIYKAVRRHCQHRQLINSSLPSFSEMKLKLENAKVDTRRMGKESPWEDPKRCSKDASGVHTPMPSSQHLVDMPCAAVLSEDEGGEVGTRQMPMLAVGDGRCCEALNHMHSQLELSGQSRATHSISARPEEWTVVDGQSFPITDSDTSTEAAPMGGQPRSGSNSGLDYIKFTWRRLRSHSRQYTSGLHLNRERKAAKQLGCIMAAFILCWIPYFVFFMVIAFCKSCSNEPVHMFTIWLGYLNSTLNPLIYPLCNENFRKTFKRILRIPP
Summary of the method: (§2)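 Isolated guinea pig ileum, standard functional H1 method. Each test run at least in triplicate.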

[5] = target: Histamine H2 receptor (Cavia porcellus) (UniProt P47747); assay: […] activity tested against histamine H2 receptor on guinea pig atrium; assay type: functional, tissue-based; settings: Cardiac atrium
Sequence of Histamine H2 receptor (Cavia porcellus) (P47747 whole entry): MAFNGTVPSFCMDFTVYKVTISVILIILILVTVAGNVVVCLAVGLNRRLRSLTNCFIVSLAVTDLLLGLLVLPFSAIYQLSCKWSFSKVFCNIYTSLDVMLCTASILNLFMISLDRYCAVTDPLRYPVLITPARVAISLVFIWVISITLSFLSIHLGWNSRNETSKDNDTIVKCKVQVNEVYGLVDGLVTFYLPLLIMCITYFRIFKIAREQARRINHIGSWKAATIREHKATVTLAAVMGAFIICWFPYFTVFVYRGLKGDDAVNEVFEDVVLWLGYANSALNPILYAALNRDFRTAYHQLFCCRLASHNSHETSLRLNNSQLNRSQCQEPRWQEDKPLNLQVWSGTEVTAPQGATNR
Summary of the method: (§3)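 Isolated, spontaneously beating guinea pig right atrium, standard functional H2 method. Each test run at least in triplicate.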

[6] = target: T1, Histamine H3 receptor; assay: as §1; assay type: functional, subcellular, Brain; remark: listed apart in the source
Summary of the method: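 Preloaded 30 min with L-[3H]histidine (0.4 µM) at 37 °C in modified Krebs-Ringer. Washed, resuspended in 2 mM K+ medium, then depolarized 2 min with 2 or 30 mM K+ (final). […] Stopped by rapid centrifugation; liquid scintillation. Ki by Cheng-Prusoff; mean ± SEM, ≥3 determinations.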

[7] = target: Histamine H2 receptor (Cavia porcellus) (UniProt P47747); assay: […] activity against histamine H2 receptor on guinea pig atrium; assay type: functional, tissue-based; settings: Cardiac atrium; summary of the method: as §3
[8] = target: T1, Histamine H3 receptor; assay: In vitro antagonistic activity against histamine H3 receptor on rat cerebral cortex; assay type: functional, tissue-based
Summary of the method: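 Synaptosomes were preloaded 30 min with L-[3H]histidine (0.4 µM) at 37 °C in modified Krebs-Ringer, then washed and resuspended in 2 mM K+ medium. […] The reaction was stopped by centrifugation and read by scintillation. Ki by Cheng-Prusoff, mean ± SEM, n≥3.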

[9] = target: Histamine H1 receptor (Cavia porcellus) (UniProt P31389); assay: […] activity against histamine H1 receptor on guinea pig ileum; assay type: functional, tissue-based; summary of the method: as §2

T1 sequence (Q9QYN8 whole entry): as the sequence (P58406 whole entry) above, with A15T, T286A, G290A, H387R, V389I counted along it

OCCCc1c[nH]cn1
pKi [1]: 6.20 | pKi [2]: 6.40 | ED50 [3]: > 10 mg/kg

O=C(OCCCc1c[nH]cn1)c1ccc(I)cc1
-Log KB [4]: 4.2 | -Log KB [5]: 4.5

O=C(OCCCc1cnc[nH]1)c1ccccc1I
pKi [1]: 7.70 | pKi [6]: 7.41

Ic1cccc(OCCCc2cnc[nH]2)c1
pKi [1]: 8.60 | pKi [6]: 7.77

O=C(Nc1cccc(I)c1)OCCCc1c[nH]cn1
-Log KB [4]: 5.1 | -Log KB [5]: 5.3

O=C(Nc1ccccc1I)OCCCc1cnc[nH]1
pKi [1]: 7.60 | pKi [6]: 7.60

Cc1ccc(C(=O)OCCCc2c[nH]cn2)cc1I
-Log KB [4]: 4.9 | -Log KB [5]: 4.2

O=C(NCc1ccc(I)cc1)OCCCc1c[nH]cn1
pKi [1]: 7.90 | -Log KB [4]: 5.1 | pKi [6]: 7.92 | -Log KB [5]: 4.5

COc1ccc(CCC(=O)OCCCc2c[nH]cn2)cc1I
-Log KB [4]: < 4 | -Log KB [5]: 4.5

Ic1cccc(COCCCc2c[nH]cn2)c1
pKi [1]: 8.90 | -Log KB [4]: 5.8 | pKi [6]: 8.15 | -Log KB [5]: 5.8 | ED50 [3]: > 10 mg/kg

O=C(CCCc1ccc(I)cc1)OCCCc1c[nH]cn1
-Log KB [4]: 4.8 | -Log KB [5]: 4

O=C(Cc1ccc(I)cc1)OCCCc1cnc[nH]1
pKi [1]: 7.90 | pKi [6]: 7.85

Cc1ccc(C(=O)OCCCc2cnc[nH]2)cc1I
pKi [1]: 8.30 | pKi [6]: 7.52

O=C(Nc1cccc(I)c1)OCCCc1cnc[nH]1
pKi [1]: 8.10 | pKi [6]: 7.80

COc1ccc(CCC(=O)OCCCc2cnc[nH]2)cc1I
pKi [1]: 6.70 | pKi [6]: 6.63

Ic1ccc(COCCCc2c[nH]cn2)cc1 [IODOPROXYFAN]
pKi [1]: 9.00 | -Log KB [4]: 5.8 | pKi [6]: 8.30 | -Log KB [5]: 5.2 | ED50 [3]: > 10 mg/kg

Ic1cccc(OCCCc2c[nH]cn2)c1
-Log KB [4]: 6.2 | -Log KB [5]: 5.6

Ic1ccc(OCCCc2cnc[nH]2)cc1
pKi [1]: 8.50 | pKi [6]: 7.66

O=C(CCc1ccc(I)cc1)OCCCc1c[nH]cn1
pKi [1]: 7.10 | -Log KB [4]: 4.8 | pKi [6]: 7.33 | -Log KB [5]: 3.6

O=C(Cc1ccc(I)cc1)OCCCc1c[nH]cn1
-Log KB [4]: 4.5 | -Log KB [5]: 3.6

Nc1c(I)cc(C(=O)OCCCc2c[nH]cn2)cc1I
-Log KB [4]: 5.9 | -Log KB [5]: 4.6

O=C(OCCCc1c[nH]cn1)c1cccc(I)c1
pKi [1]: 8.40 | -Log KB [4]: 4.8 | pKi [6]: 7.60 | -Log KB [5]: 3.8

Ic1ccc(CCCOCCCc2c[nH]cn2)cc1
pKi [1]: 8.10 | -Log KB [4]: 5.2 | pKi [6]: 7.46 | -Log KB [5]: 5.1

Nc1c(I)cc(C(=O)OCCCc2cnc[nH]2)cc1I
pKi [1]: 7.50 | pKi [6]: 6.84

O=C(OCCCc1cnc[nH]1)c1ccc(I)cc1
pKi [1]: 8.10 | pKi [6]: 7.70

S=C(NC1CCCCC1)N1CCC(c2cnc[nH]2)CC1 [THIOPERAMIDE]
Kb [7]: > 10000 nM | pKi [2]: 8.40 | pKi [8]: 8.70

Ic1ccc(OCCCc2c[nH]cn2)cc1
-Log KB [4]: 6.2 | -Log KB [5]: 5.2

O=C(OCCCc1c[nH]cn1)c1ccccc1I
-Log KB [4]: 5.9 | -Log KB [5]: 4.6

Brc1ccc(COCCCc2c[nH]cn2)cc1
pKi [1]: 8.90 | Kb [7]: 12600 nM | pKi [6]: 7.85 | Kb [9]: 1260 nM | ED50 [3]: > 10 mg/kg

O=C(Nc1ccc(I)cc1)OCCCc1cnc[nH]1
pKi [1]: 8.10 | pKi [6]: 7.96 | pKi [2]: 8.00

Cc1[nH]cnc1CSCCNC(=N)NCCCc1c[nH]cn1 [IMPROMIDINE]
Kb [7]: 501 nM | pKi [2]: 7.20 | Kb [9]: > 10000 nM

O=C(Nc1ccccc1I)OCCCc1c[nH]cn1
-Log KB [4]: 4.8 | -Log KB [5]: 4.6

O=C(Nc1ccc(I)cc1)OCCCc1c[nH]cn1
-Log KB [4]: 4.4 | -Log KB [5]: 5.3 | ED50 [3]: > 10 mg/kg

O=C(CCCc1ccc(I)cc1)OCCCc1cnc[nH]1
pKi [1]: 7.50 | pKi [6]: 7.39
